This note sets out measurements from publication PMC6072216 (MedChemComm, 2017).

A value given as a limit tells only on which side of the number the result lay.

Data set [1] relates to MDA-MB-231 breast cancer cells. As to the kind of experiment: MTS cell proliferation/viability assay, MDA-MB-231. Type of data set: cell-based, Human. Particulars: for antiproliferative activity (in words): MDA-MB-231, 50 μM, 48 hours, MTS. The method, boiled down:
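MDA-MB-231 cells cultured in DMEM with 10% FBS and 1% penicillin/streptomycin at 37 °C, 5% CO2; seeded at 7 × 10^3 per well. Serum removed after 24 h, then test compound at 1–50 μM in DMSO (max 0.1%) for 48 h, with a solvent-only control. MTS reagent 4 h at 37 °C, OD 550 nm. Blank-subtracted values normalised to DMSO (100%); triplicates; IC50 by nonlinear regression.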

The test system of data set [2] is MCF-7 breast cancer cells. Nature of the data set: MTS cell proliferation assay, MCF-7. Type of data set: cell-based, human. Particulars: MCF-7, highest concentration tested 50 μM, 48 h. The method, boiled down:
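MCF-7 cells seeded at 7 × 10^3 per well; serum withdrawn after 24 h, then exposed 48 h to test compound at 10–50 μM in DMSO (max 0.1%), with a solvent-only control. MTS reagent added; absorbance read at 550 nm after 4 h at 37 °C. Blank-subtracted values normalised to DMSO control (100%); triplicates.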
Background: Formazan colour is commonly taken as a measure of viable cells.

Data set [3] concerns MDA-MB-231 cells. Nature of the data set: Annexin V-FITC/PI apoptosis assay by flow cytometry. In kind it is cell-based, Human. Particulars: 48 hours. In short, it runs like this:
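MDA-MB-231 cells seeded at 1 × 10^5 per well in 6-well plates; 24 h after serum removal, exposed to test compound (20–40 μM) for 48 h against a 0.1% DMSO control. Trypsinised, washed in cold PBS, stained with Annexin V-FITC and PI (50 μg mL–1) in binding buffer for 20 min in the dark at 0 °C. Flow cytometry gated viable, early-apoptotic, late-apoptotic and necrotic fractions. 3 independent experiments; one-way ANOVA with Fisher's PLSD.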
(In general: In flow cytometry, cells or beads pass a laser one at a time.)

Data set [4] deals with VERO cells. As to the kind of experiment: Cytotoxicity against GFP-expressing VERO cells. Type of data set: cell-based, African Green Monkey. Particulars: 50 μg mL^–1 (158 μM for 2c, 139 μM for 3), 4 days.
The test system of data set [5] is leukaemia, colon, renal and melanoma cancer cell lines. As to the kind of experiment: NCI anti-cancer screen, summary over cell line groups. Type of data set: cell-based. Particulars: read-out: IC50 values.

For the compound `CC(=O)N[C@@]1(C)C2CC[C@@]3(C)N=C(CCl)C1CC3C2` (stereo partly drawn) [Compound 8, Exo-11-acetamido-4,endo-11-dimethyl-2-chloromethyl-3-azatricyclo[5.3.1.0^4,9]undec-2-ene], the “antiproliferative activity (in words)” value in data set [1] is reported as “lack of activity”.
`CC(=O)N[C@@]1(C)C2CC[C@@]3(C)N[C@@H](CCl)C1CC3C2` (stereo partly drawn) [Compound 9, Exo-11-acetamido-4,endo-11-dimethyl-2-chloromethyl-3-azatricyclo[5.3.1.0^4,9]undecane]: the “antiproliferative activity (in words)” value in data set [1] is reported as “lack of activity”.
`C[C@]1(NC(=O)CCl)C2CC[C@@]3(C)N=C(CCl)C1CC3C2` (stereo partly drawn) [Compound 2c, Exo-11-chloroacetamido-4,endo-11-dimethyl-2-chloromethyl-3-azatricyclo[5.3.1.0^4,9]undec-2-ene]: the MDA-MB-231 cell viability in data set [1] (at 20 μM) is given as 90 % of control. The “antiproliferative activity (in words)” value in data set [2] is on record as “no antiproliferative activities”. Besides, the “increase of population of cells in early apoptosis” value worked out at 21% in data set [3] (20 μM) and 31% in data set [3] (40 μM). Further, the “reduction of VERO cell viability” value in data set [4] was 84 % of control.
Regarding `COC(=O)C[C@H]1C(=O)C=C2C3CC4CC(CC[C@@]4(C)N21)[C@]3(C)NC(C)=O` (stereo partly drawn) [Compound 10, Methyl(E)-[exo-11-acetylamino-9α,endo-11-dimethyl-2-oxo-1,2,4,5,5α,6,7,8,9,9α-decahydro-4,7-methanopyrrolo[1,2-a]-quinolin-1-ylidane]ethanoate], in data set [1], the “antiproliferative activity (in words)” value was “lack of activity”.
What is called IC50 is the concentration needed to halve the response being measured. `COC(=O)/C=C1\C(=O)C=C2C3CC4CC(CCC4(C)N21)C3(C)NC(C)=O` (stereo not shown) [Compound 3]: in data set [4], the “reduction of VERO cell viability” value was 77 % of control. For the same compound, in data set [5], the IC50 is less than 10 µM.
